Bioassay records deposited in PubChem BioAssay by The Scripps Research Institute Molecular Screening Center.
HTRA1 inhibitor: HTRA1 serine protease inhibitors, primary screen, biochemical, fluorescence polarization, HTS; AID 504803, 2011; Q92743; inhibition, % at 5.96 µM; 340,000 compounds, 0.5% hits; recombinant HTRA1, FP-rhodamine activity-based probe; in the data active = inhibition above about 36%
PRMT1 FP inh: PRMT1 methyltransferase inhibitors, primary screen, biochemical, fluorescence polarization | inhibition, % at 2.79 µM | recombinant PRMT1, activity-based probe fluorescence polarization | Protein arginine N-methyltransferase 1 (Homo sapiens), Q99873 | 370,000 compounds, 1.3% hits;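 active = inhibition above about 21% made by adding two undisclosed values, limit read from the data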
mABHD4 FP: ABHD4 inhibitors, primary screen, biochemical, fluorescence polarization, mouse; (Lyso)-N-acylphosphatidylethanolamine lipase (Mus musculus), Q8VD66; purified mABHD4, FP-Rh probe fluorescence polarization; inhibition, % at 8.92 µM; 370,000 compounds, 0.54% hits; AID 720543, 2013;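 active = inhibition exceeding the mean over every tested compound plus 3 SD, cut at about 30% in these data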
Target sequence (Q8VD66 whole entry, looked up): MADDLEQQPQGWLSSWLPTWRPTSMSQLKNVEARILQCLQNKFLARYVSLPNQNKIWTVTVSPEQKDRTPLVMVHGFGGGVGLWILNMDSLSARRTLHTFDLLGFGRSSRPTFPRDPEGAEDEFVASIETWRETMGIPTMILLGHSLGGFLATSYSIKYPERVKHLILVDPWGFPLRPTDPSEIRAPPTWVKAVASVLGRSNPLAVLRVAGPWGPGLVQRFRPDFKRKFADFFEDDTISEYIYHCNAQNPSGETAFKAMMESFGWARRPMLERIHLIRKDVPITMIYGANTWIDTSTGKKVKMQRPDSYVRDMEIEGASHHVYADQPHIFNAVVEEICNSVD
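assay system = mABHD4 protein | compound dosing = single nominal dose of 8.92 µM, 0.89% DMSO final | read-out basis = percent inhibition of probe binding, normalized to plate controls | schedule = Enzyme–compound pre-incubation 45 min, then probe 60 min, both 25 °C | detection = fluorescence polarization, excitation 525 nm, emission 598 nm, BODIPY TMR filters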
TCR-CD3 inh: inhibitors of human TCR-CD3 interaction, primary screen, biochemical, fluorescence, TAMRA-labeled TCR probe; inhibition, % at 9.4 µM; 360,000 compounds, 0.37% hits; T-cell receptor (TCR);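 also: recombinant mutant TCR 2C K166C tagged with TAMRA read by polarization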
SIAE inh: human SIAE inhibitors, primary screen, biochemical, fluorescence polarization, FP-Rh probe, 1536-well HTS. Sialate O-acetylesterase (Homo sapiens), Q9HAT2. SIAE FP-Rh probe binding. inhibition, % at 9.66 µM. 370,000 compounds, 0.69% hits;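 active = inhibition above a cutoff: mean of compounds within the control limits plus 3 SD of those, cut at about 17% in these data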
PAD4 FP inh: human PAD4 inhibitors, primary screen, biochemical, fluorescence polarization, 1536-well format; 330,000 compounds, 0.41% hits; recombinant PAD4, RCA probe fluorescence polarization; Protein-arginine deiminase type-4 (Homo sapiens), Q9UM07; inhibition, % at 6.36 µM;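 active = percent inhibition above a cutoff equal to the mean of all tested compounds plus 3 SD, cut at about 15% in these data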
PAD4 confirm: human PAD4 inhibitors, confirmation, biochemical, fluorescence polarization; 1,200 compounds, 28% hits; recombinant PAD4, RCA probe fluorescence polarization; inhibition, % at 6.36 µM; shares compounds with PAD4 FP inh;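 active = mean inhibition across replicates above the hit cutoff set by the earlier primary screen, cut at about 15% in these data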;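 also: inhibitors block active-site labeling by the probe so polarization falls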
HTRA1 inh conf: HTRA1 protease inhibitors, retest, confirmation, biochemical, fluorescence polarization; recombinant HTRA1, FP-rhodamine activity-based probe; shares compounds with HTRA1 inhibitor; inhibition, % at 5.96 µM; 1,600 compounds, 66% hits;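 active = mean inhibition over three repeats above a set limit taken from the earlier primary screen, cut at about 37% in these data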;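 also: inhibitors block probe binding so polarization drops and inhibition rises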
BSA probe FL: compounds interfering with TAMRA-BSA probe, counter-screen for TCR-CD3 interaction inhibitor project, biochemical, fluorescence, TAMRA-labeled BSA; shares compounds with TCR-CD3 inh; AID 652035, 2013; inhibition, % at 9.4 µM; TAMRA-labeled BSA probe fluorescence counterscreen; 1,200 compounds, 10% hits; in the data active = inhibition above about 23%
TCR-CD3 inh conf: TCR-CD3 interaction inhibitors, retest, confirmation, biochemical, fluorescence, TAMRA-labeled TCR probe; AID 652036, 2013; TAMRA-labeled TCR probe fluorescence binding assay; 1,200 compounds, 48% hits; inhibition, % at 9.4 µM; shares compounds with TCR-CD3 inh
ABHD4 confirm: ABHD4 inhibitors, retest, confirmation, biochemical, fluorescence polarization, mouse | purified mABHD4, FP-Rh probe fluorescence polarization | inhibition, % at 8.92 µM | shares compounds with mABHD4 FP | 1,800 compounds, 55% hits;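 active = mean inhibition across replicates above the hit cutoff set in the primary screen, cut at about 30% in these data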
SIAE confirm: human SIAE inhibitors, retest, confirmation, biochemical, fluorescence polarization, FP-Rh probe, triplicate; shares compounds with SIAE inh; SIAE FP-Rh activity-based probe; inhibition, % at 9.66 µM; 2,300 compounds, 13% hits; AID 1117263, 2014;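 active = mean inhibition of the replicates above the hit cutoff set in the primary screen, cut at about 17% in these data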;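 also: inhibitors lower polarization as more probe stays unbound to SIAE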
Each line names hits and unclear results; the compound was inactive in the other large screens (follow-up assays come after a bar, where shown). The list is not random: actives were taken first. Their share in the collection is about 2.9%. Rule as the data show it, unless noted: active = inhibition above about 19%; inactive = the rest.

CN(C)c1ccc(N=Cc2cccn2C)cc1	HTRA1 inhibitor 42, mABHD4 FP 35, PAD4 FP inh 25 | PAD4 confirm inactive | HTRA1 inh conf inactive
COC(=O)N1C[C@H](OCc2ccccc2)[C@H]2C[C@@H]1c1ccccc1O2	none (no result: HTRA1 inhibitor, PAD4 FP inh)
CCCN1C(=O)c2n[nH]c(C)c2C1c1ccc(Br)cc1 (stereo not given)	none (no result: HTRA1 inhibitor, PAD4 FP inh)
CC1=CC(C)(C)N2C(=O)C(=Nc3ccc(O)cc3)c3cccc1c32	HTRA1 inhibitor 53, mABHD4 FP 60, TCR-CD3 inh 42, SIAE inh 22, PAD4 FP inh 26 | PAD4 confirm inactive | HTRA1 inh conf inactive | BSA probe FL inactive | TCR-CD3 inh conf inactive | ABHD4 confirm inactive | SIAE confirm inactive
O=C1c2cccc3c(O)ccc(c23)C(=O)N1c1ccc(Cl)cc1	PRMT1 FP inh 174, mABHD4 FP 57, TCR-CD3 inh 32, SIAE inh 37, PAD4 FP inh 34 | PAD4 confirm 31 | BSA probe FL 26 | TCR-CD3 inh conf 21 | ABHD4 confirm 31 | SIAE confirm inactive
CC(C)C1OC2(C)OC(=N)C1(C#N)C(C#N)(C#N)C2c1ccccc1 (stereo not given)	PRMT1 FP inh 25, mABHD4 FP 35, SIAE inh 22, PAD4 FP inh 19 | PAD4 confirm 16 | SIAE confirm inactive
CCOC(=O)Nc1sc2c(c1C(=O)OCC)CCC2	none
Cc1ccc(OC2CCN(C(=O)[C@@H](Cc3ccccc3)NC(=O)[C@H]3O[C@@H](n4ccc(=O)[nH]c4=O)[C@H](O)[C@@H]3O)CC2)cc1	none (no result: HTRA1 inhibitor, PAD4 FP inh)
COc1ccc(OC)c(N)c1	HTRA1 inhibitor 66, mABHD4 FP 41, TCR-CD3 inh 23, SIAE inh 28, PAD4 FP inh 38 | PAD4 confirm inactive | HTRA1 inh conf inactive | BSA probe FL inactive | TCR-CD3 inh conf inactive | ABHD4 confirm inactive | SIAE confirm inactive
C=CCOC(=O)C1=C(C)NC(SCC(=O)Nc2nccs2)=C(C#N)C1c1ccc(Cl)cc1 (stereo not given)	none
O=C(C(=O)N1CCN(C(=O)c2ccccc2C(F)(F)F)CC1)c1cccc(C(F)(F)F)c1	none (no result: HTRA1 inhibitor, PAD4 FP inh)
CC(=O)Nc1ccc(N2C(=O)c3cccc4c(O)ccc(c34)C2=O)cc1	PRMT1 FP inh 109, TCR-CD3 inh 54, SIAE inh 26, PAD4 FP inh 39 | PAD4 confirm 36 | BSA probe FL 74 | TCR-CD3 inh conf 52 | SIAE confirm 17
